In article PMC9392492 (International Journal of Nanomedicine, 2022):

Experiments:
Type in all cases: in vivo
[1] = system: hot-plate nociception in mice; experiment: Hot plate test; details: RJ-III 0.2 mg/kg, aspirin 300 mg/kg
Summary of the method: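 Baseline latency (paw lick or jump) on a 53 ± 0.5°C plate was taken three times, 15 min apart. Mice under 5 s or over 30 s were excluded. Fasted ICR mice (n = 10) then received free or SLN-formulated test compound (0.20 mg/kg), aspirin or saline, all i.g. Latency was re-measured at 15 and 45 min, with a 30 s cutoff.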

[2] = system: acetic acid-induced writhing in mice; experiment: Acetic acid writhing test; details: i.g.; RJ-III 0.10 mg/kg, aspirin 200 mg/kg
Summary of the method: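 Fasted ICR mice (18–22 g, both sexes), n = 10 per group, received free or SLN-formulated test compound (0.10 mg/kg), aspirin (200 mg/kg) or 0.9% saline, all i.g. Then 0.8% acetic acid (10 mL/kg, i.p.) was injected at 15 or 45 min post-dose, in two separate experiments. Abdominal contortions and hind-paw extensions were counted for 30 min.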

[3] = system: formalin-induced nociception in mice; experiment: Formalin test; details: formalin 15 min after i.g. administration; RJ-III 0.10 mg/kg, aspirin 200 mg/kg
Summary of the method: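 Fasted ICR mice, n = 10 per group, were dosed i.g. with free or SLN-formulated test compound (0.10 mg/kg), aspirin (200 mg/kg) or saline. Then 25 μL of 2.5% formalin was injected s.c. into the left hind paw at 15 or 45 min post-dose, in separate experiments. Licking/biting time (s) was scored at 0–5 min (phase I) and 15–30 min (phase II).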

CC(=O)Oc1ccccc1C(=O)O [aspirin]
latency time compared to pretreatment ([1]; 15 min after i.g. administration): increased the latency time
antinociception relative to pretreatment ([1]; 45 min after i.g. administration): no significant analgesic effect
change in number of writhes between 15 and 45 min [2]: statistically increases
phase I response (licking time) vs normal saline [3]: no effects
phase II response (licking time) vs normal saline [3]: suppressed behavioral responses
